# Screens: PubChem, Johns Hopkins Ion Channel Center
# TRPC4 agonist: opens the mouse TRPC4 cation channel | B-score at 10 µM | AID 2237 | HEK293 TRPC4beta/mu-opioid, Fluo4 calcium fluorescence; hits give high values | 310,000 tested, 0.49% active;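 active = B-score above 5 SD of library B-scores, and initial fluorescence ratio not above library mean plus 5 SD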;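 also: positive B-score marks a calcium rise read as TRPC4 activation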
# Target sequence (Q9QUQ5 whole entry, looked up): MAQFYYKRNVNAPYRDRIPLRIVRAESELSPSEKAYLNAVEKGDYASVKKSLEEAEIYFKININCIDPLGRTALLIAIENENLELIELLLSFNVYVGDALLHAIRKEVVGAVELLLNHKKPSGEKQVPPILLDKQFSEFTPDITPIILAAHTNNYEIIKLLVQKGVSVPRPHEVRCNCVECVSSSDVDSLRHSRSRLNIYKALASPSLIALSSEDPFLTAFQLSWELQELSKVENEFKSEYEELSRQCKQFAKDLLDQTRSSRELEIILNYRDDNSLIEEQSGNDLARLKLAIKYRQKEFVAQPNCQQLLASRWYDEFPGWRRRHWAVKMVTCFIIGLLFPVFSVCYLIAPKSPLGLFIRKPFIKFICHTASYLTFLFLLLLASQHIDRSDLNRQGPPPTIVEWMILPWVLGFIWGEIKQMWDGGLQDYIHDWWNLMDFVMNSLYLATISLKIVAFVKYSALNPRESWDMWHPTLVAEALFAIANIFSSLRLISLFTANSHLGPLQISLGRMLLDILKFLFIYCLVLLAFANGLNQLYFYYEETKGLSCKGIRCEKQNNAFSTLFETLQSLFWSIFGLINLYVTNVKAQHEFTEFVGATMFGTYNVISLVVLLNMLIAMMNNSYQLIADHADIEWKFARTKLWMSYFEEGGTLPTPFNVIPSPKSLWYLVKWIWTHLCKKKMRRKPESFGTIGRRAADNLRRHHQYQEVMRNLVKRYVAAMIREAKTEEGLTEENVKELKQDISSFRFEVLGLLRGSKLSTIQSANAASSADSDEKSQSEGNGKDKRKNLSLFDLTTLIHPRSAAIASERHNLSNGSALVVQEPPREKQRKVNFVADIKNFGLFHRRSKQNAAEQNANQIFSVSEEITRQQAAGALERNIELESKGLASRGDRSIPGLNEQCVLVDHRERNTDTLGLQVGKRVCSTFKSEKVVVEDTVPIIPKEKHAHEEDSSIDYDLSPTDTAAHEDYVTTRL
#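 Technique: kinetic Fluo4 calcium fluorescence; Test system: TRPC4beta and mu-opioid receptor HEK293 stable cells; Measure: B-scored integrated calcium fluorescence ratio; Benchmarks: low control buffer alone, high control maximal DAMGO; Schedule: 45 min room-temperature Fluo4 loading, 110 s read.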
# TRPC4 inh: TRPC4 (mouse) channel inhibition. 300,000 tested, 0.39% active. B-score at 10 µM. AID 2247. Q9QUQ5. HEK293 TRPC4beta/mu-opioid, DAMGO-evoked Fluo4 calcium flux; hits give low values;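 active = B-score over 3 SD under the library average, no early fluorescence shift, positive overall ratio signal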
#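 Assay system: Stable TRPC4beta/mu-opioid receptor HEK293 cells | Reagent: DAMGO in two steps, submaximal then maximal | Compound dosing: Single concentration per test compound | Signal: Fluo4 Ca2+ flux fluorescence | Evaluation: Per-well B score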
# TRPC4 potent: TRPC4 (mouse) allosteric potentiation; Q9QUQ5; HEK293 TRPC4beta/mu-opioid, DAMGO EC20, Fluo-4 Ca2+ flux; hits give high values; B-score at 10 µM; 310,000 tested, 0.42% active; AID 2227;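 active = B-score of calcium response area above 5 SD of library B-scores, with initial fluorescence ratio within 5 SD of library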
# TRPC6 activator: mouse TRPC6 channel activation; HEK293-TRPC6 membrane potential dye fluorescence; hits give high values; Q61143; 310,000 tested, 0.13% active; B-score at 10 µM; AID 2550;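 active = B-score of the integrated fluorescence ratio above library mean plus 3 SD, and starting fluorescence ratio within library mean plus 5 SD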;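 also: higher score means more depolarization so channel activation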
# TRPC6 inhibitor: mouse TRPC6 channel inhibition | B-score at 10 µM | 310,000 tested, 1.1% active | Q61143 | HEK293-TRPC6, membrane potential dye, ACh-evoked depolarization; hits give low values;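 active = B-score under library mean minus 3 SD, initial fluorescence not abnormally high, positive integrated signal ratio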;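 also: B-score derived from integrated fluorescence ratio over the kinetic read; more negative B-score means stronger inhibition of depolarization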
# A number is an active result; i = inactive; ! = not active in a repeat. Compounds with a hit are over-represented: about 2.3% of the library has one in this group of screens.
SMILES,TRPC4 agonist,TRPC4 inh,TRPC4 potent,TRPC6 activator,TRPC6 inhibitor
Fc1ccc(C(CNC(=S)NC2CCCCC2)N2CCOCC2)cc1 (stereo not given),i,i,i,i,i
CC(C)(C)C(=O)COC(=O)C1=NN(c2ccccc2)C(=O)CC1,i,i,i,i,i
CCCC(=O)Nc1c(-c2ccccc2)c(=O)c(C)nn1-c1ccc(Cl)cc1,78,i,i,i,i
OCC1(CCc2ccccc2)CCN(Cc2cc(Cl)ccc2O)CC1,i,-7,i,i,i
O=C(COc1cccc2ccccc12)N/N=C/c1ccccc1OCc1ccc(C(=O)O)cc1,i,-5,i,i,i
CCOc1ccc(S(=O)(=O)Nc2cccc(C(=O)NCC(c3ccccc3)N(C)C)c2)cc1 (stereo not given),198,i,i,i,i
Cc1ccc(Cl)cc1NC(=O)C1CCCN(S(C)(=O)=O)C1 (stereo not given),i,i,i,i,i
Cn1c(=O)n(C)c2cc([N+](=O)[O-])c(N3CCN(S(C)(=O)=O)CC3)cc21,i,i,i,i,i
CCOP(=O)(OCC)c1nc(-c2ccc(Cl)cc2Cl)oc1N1CCCCC1,i,i,19,i,i
CCCc1nc2ccccc2c(=O)n1CCc1ccccc1,i,i,i,i,i
CC(=O)Oc1ccc(/C=C(\NC(=O)c2ccco2)C(=O)NCc2ccccc2)cc1,i,-7,i,i,i
CCC(c1nnc(SCC(=O)Nc2ccc(Cl)cc2C(F)(F)F)n1C1CCCCC1)N(C)C (stereo not given),i,i,i,i,i
COc1ccc(/C=N/n2c(SC)nnc2-c2ccccc2)cc1C,i,i,34,i,i
NC(=O)c1nsc(C(=O)N(Cc2ccco2)C(C(=O)NCc2ccccc2)c2ccc(O)cc2)c1N (stereo not given),i,-8,i,i,i
Cc1ccc(-c2cc(C(=O)Nc3ccc4c(c3)OCCO4)c3ccccc3n2)cc1,i,i,i,i,i
CC(=O)n1cc([C@H]2C=C(C(=O)NCc3ccccc3)O[C@@H](OCc3ccc(CO)cc3)C2)c2ccccc21,244,i,i,i,i
Nc1nonc1-n1nnc(C(=O)N/N=C/c2cccc(O)c2)c1CN1CCCC1,i,i,i,i,i
O=C(N/N=C/c1cc2c(cc1Br)OCO2)c1cc2ccccc2o1,i,-7,i,i,i
COc1ccccc1CN1CCC(CNS(=O)(=O)c2cc(-c3onc(C)c3C)ccc2OC)CC1,i,i,i,i,i
Cc1ccc(C)c(NC(=O)c2cc(=O)c3ccccc3o2)c1,i,i,12,i,i
CSCCC(NC(=O)COc1ccccc1)C(=O)N1CCN(c2ccccc2O)CC1 (stereo not given),i,i,i,i,i
COc1ccccc1C(=O)NNC(=S)NC(=O)c1cc(OC)c(OC)c(OC)c1,62,i,i,i,i
Cn1c2ccccc2c(=O)c2c(=O)n(C3CCCCC3)c(-c3ccco3)nc21,116,i,i,i,i
CCOC(=O)N1CCN(Cc2nc(-c3ccc(OC)cc3)no2)CC1,i,i,i,i,i
O=C(O)CCNc1nc(-c2ccccc2)c2cc(Br)ccc2n1,i,i,16,i,i
SMILES,TRPC4 agonist,TRPC4 inh,TRPC4 potent,TRPC6 activator,TRPC6 inhibitor
Cc1ccccc1C(=O)NC1CC2CCC(C1)N2Cc1ccccc1 (stereo not given),i,-5,i,i,i
CCN(CC)CCOC(c1ccccc1)c1ccc(C)cc1 (stereo not given),i,i,i,i,i
CC(C)CCN1CCN(Cc2ccsc2)CC1CCO (stereo not given),i,-8,i,i,i
CN1C(=O)C(C)(C)c2cc(S(=O)(=O)N3CCC(C(=O)NCc4ccccc4Cl)CC3)ccc21,i,i,i,i,i
O=C(COC(=O)C1CCCC1)Nc1ncc(Cl)cc1Cl,i,i,i,i,i
CCN(CC)CCn1c(NC(=O)c2ccc(C)cc2)nc2ccccc21,i,i,i,i,i
O=C(O)/C=C\C(=O)Nc1ccc(N2CCN(c3ccc(Cl)c(Cl)c3)CC2)cc1,i,-6,i,i,i
O=C(CN1CCN(c2ccccn2)CC1)N1c2ccccc2Sc2ccc(C(F)(F)F)cc21,i,i,i,i,i
CC1CCc2c(sc3ncnc(SCC(=O)Nc4ccc(C(=O)O)cc4)c23)C1 (stereo not given),i,-6,i,i,i
O=C(NCC(=O)N1CCc2ccccc2C1)c1ccccc1Cl,i,i,i,i,i
CCCNCC(O)Cn1c2ccccc2n2c(=O)cc(C)c(C#N)c12 (stereo not given),i,i,i,i,i
COc1ccc(-c2cc(C(=O)NCc3ccco3)c3ccccc3n2)cc1OC,i,i,i,i,i
CCCCCCCn1ccc(=N)cc1,i,i,i,i,i
COc1cc(NC(=O)CCc2nnc3ccc(N4CCC5(CC4)OCCO5)nn23)cc(OC)c1,i,i,i,i,i
Cc1cccc(C(=O)NC(=S)NNC(=O)c2ccccc2Cl)c1,294,i,i,i,i
CN(C)c1nc(N/N=C/c2c[nH]c3ccccc23)nc(N2CCOCC2)n1,i,i,i,i,i
O=C(c1cccc([N+](=O)[O-])c1)N1CCCC(C(=O)N2CCCCCC2)C1 (stereo not given),i,i,29,i,i
Cn1c(=O)c2c(nc(CN3CCN(C(c4ccccc4)c4ccccc4)CC3)n2CCCO)n(C)c1=O,i,i,13,i,i
Cc1[nH]n2c(=O)c3c(nc2c1-c1ccccc1)CCC3,i,-6,i,i,i
O=C(NCc1ccc2c(c1)OCO2)c1ccc2c(c1)N(Cc1c(F)cccc1Cl)C(=O)CS2,i,i,i,i,i
COc1ccc(CCNC(=O)CSc2nn(-c3ccccc3)c(=S)s2)cc1OC,i,i,i,i,i
N#C/C(=C/c1cccn1-c1cccc(C(=O)O)c1)c1ccc(Cl)cc1,i,-6,i,i,i
COc1ccccc1CN=C1Nc2ccccc2CS1,71,i,i,i,i
Cc1cccn2c(=O)nc(SCC(=O)NCc3ccc4c(c3)OCO4)nc12,i,i,i,i,i
CC(C)Sc1nc(N)c2c3c(sc2n1)CN(C)CC3,i,i,i,i,i
COc1cc(C(=O)Nc2nnc(C3CC3)s2)ccc1OCc1c(C)noc1C,i,i,i,i,i
O=C(COc1ccccc1)NNC(=S)NC(=O)c1ccccc1,46,i,i,i,i
Fc1ccc(C2CCNCC2COc2ccc3c(c2)OCO3)cc1 (stereo not given),102,i,i,i,i
COCCn1c(SCC(=O)NCCc2ccc(OC)c(OC)c2)nc2c([nH]c3ccccc32)c1=O,i,i,11,i,i
